Calls of active or inactive are those of the source. No cut-off for these calls is given here. Bounds are passed on as bounds.

Test [1] has as its system Staphylococcus aureus. Put plainly: Antibacterial activity against wild type Staphylococcus aureus assessed as inhibition of bacterial growth at antibacterial IC50 level in presence of 10 times IC50 levels of putrescine. The test is classed as functional, organism-based. The essentials:
(§1)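 Cells started at A560 0.020 in M9 medium with drug at its own growth IC50, alone or with putrescine, spermidine or spermine at 10×IC50. Cultures run until the drug-free control reached A560 0.800. Growth given as percent of control optical density. At least three experiments, two replicates each, mean±SD, p<0.05.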

In test [2] the test system is Staphylococcus aureus. The test can be described thus: Antibacterial activity against wild type Staphylococcus aureus assessed as inhibition of bacterial growth at antibacterial IC50 level in presence of 10 times IC50 levels of spermine. It counts as functional, organism-based. The procedure, abridged:
as §1

The test system of test [3] is Staphylococcus aureus. Put plainly: Antibacterial activity against wild type Staphylococcus aureus assessed as inhibition of bacterial growth at antibacterial IC50 level in presence of 10 times IC50 levels of spermidine. The test is classed as functional, organism-based. The essentials: as §1
The subject of test [4] is Escherichia coli. Put plainly: Antibacterial activity against wild type Escherichia coli K-12 assessed as inhibition of bacterial growth at antibacterial IC50 level in presence of 10 times IC50 levels of putrescine. It counts as functional, organism-based. The procedure, abridged: as §1
Test [5] concerns Escherichia coli. Put plainly: Antibacterial activity against wild type Escherichia coli K-12 assessed as inhibition of bacterial growth at antibacterial IC50 level in presence of 10 times IC50 levels of spermine. The test is classed as functional, organism-based. The essentials: as §1
Test [6] has as its system Escherichia coli. Put plainly: Antibacterial activity against wild type Escherichia coli K-12 assessed as inhibition of bacterial growth at antibacterial IC50 level in presence of 10 times IC50 levels of spermidine. The test is classed as functional, organism-based. The essentials:
as §1

The test system of test [7] is Staphylococcus aureus. Put plainly: Antibacterial activity against methicillin-resistant Staphylococcus aureus GRE2272 assessed as inhibition of bacterial growth. The test is classed as functional, organism-based.
The test system of test [8] is Staphylococcus aureus. Put plainly: Antibacterial activity against methicillin-resistant Staphylococcus aureus GRE2372 assessed as inhibition of bacterial growth. It counts as functional, organism-based.
Test [9] relates to Staphylococcus aureus. The test can be described thus: Antibacterial activity against methicillin-resistant Staphylococcus aureus GRE2691 assessed as inhibition of bacterial growth. It counts as functional, organism-based.
Test [10] in a line: Inhibition of Escherichia coli K-12 70S ribosome poly(U)-programmed ribosome (complex C) bearing tRNAPhe at E-site and Ac[3H]Phe-tRNA at P-site assessed as reduction in peptide bond formation using puromycin(S) substrate.
Test [11] deals with Escherichia coli. Put plainly: Antibacterial activity against wild type Escherichia coli K-12 assessed as inhibition of bacterial growth. The test is classed as functional, organism-based.
Test [12] has as its system Escherichia coli. Put plainly: Antibacterial activity against Escherichia coli BL21(DE3) expressing delta-tolC gene assessed as inhibition of bacterial growth. The test is classed as functional, organism-based. The procedure, abridged:
(§2)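 IC50 from bacterial cultures grown in LB medium without drug or with drug across a range of concentrations, reported in μM. Three independent experiments, each with two replicates, given as mean±SD.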

Test [13] deals with Escherichia coli. The test can be described thus: Antibacterial activity against Escherichia coli Rosetta(DE3) containing rare tRNA genes and chloramphenicol resistant gene in pLysS plasmid assessed as inhibition of bacterial growth. The test is classed as functional, organism-based. The procedure, abridged:
as §2

The test system of test [14] is Staphylococcus aureus. Put plainly: Antibacterial activity against wild type Staphylococcus aureus assessed as inhibition of bacterial growth. The test is classed as functional, organism-based.

Turning to `NCCCCN(CCCN)C(=O)CCC(=O)N[C@H](CO)[C@H](O)c1ccc([N+](=O)[O-])cc1` [listing 1 of 3 here], the “growth inhibition (GI)” value with Staphylococcus aureus [1], in the test with Staphylococcus aureus [2], with Staphylococcus aureus [3], with Escherichia coli [4], in the test with Escherichia coli [5] and in the test with Escherichia coli [6] was “inactive” throughout.
Turning to `CN[C@H](CC(C)C)C(=O)N[C@H]1C(=O)N[C@@H](CC(N)=O)C(=O)N[C@H]2C(=O)N[C@H]3C(=O)N[C@H](C(=O)N[C@H](C(=O)O)c4cc(O)cc(O)c4-c4cc3ccc4O)[C@H](O)c3ccc(c(Cl)c3)Oc3cc2cc(c3O[C@@H]2O[C@H](CO)[C@@H](O)[C@H](O)[C@H]2O[C@H]2C[C@](C)(N)[C@H](O)[C@H](C)O2)Oc2ccc(cc2Cl)[C@H]1O`, the “growth inhibition (GI)” value with Staphylococcus aureus [7], in the test on Staphylococcus aureus [8] and with Staphylococcus aureus [9] was “Active” throughout.
What is called Ki is the dissociation constant of the complex between target and ligand, obtained from inhibition or displacement. Consider `NCCCCN(CCCN)C(=O)CCC(=O)N[C@H](CO)[C@H](O)c1ccc([N+](=O)[O-])cc1` [listing 2 of 3 here], for which the Ki in test [10] was determined as 1.2 µM.
Turning to `NCCCNCCCCNCCCNC(=O)CCC(=O)N[C@H](CO)[C@H](O)c1ccc([N+](=O)[O-])cc1` [listing 1 of 2 here], the “growth inhibition (GI)” value in the test on Staphylococcus aureus [1], in the test with Staphylococcus aureus [2], with Staphylococcus aureus [3], in the test with Escherichia coli [4], in the test with Escherichia coli [5] and in the test with Escherichia coli [6] was “inactive” throughout.
Usually IC50 stands for the concentration needed to halve the response being measured. On to `NCCCCNC(=O)CCC(=O)N[C@H](CO)[C@H](O)c1ccc([N+](=O)[O-])cc1` [listing 1 of 2 here], for which the half-inhibitory concentration (IC50) in the test with Staphylococcus aureus [7], in the test on Staphylococcus aureus [8], with Staphylococcus aureus [9], in the test with Escherichia coli [11], with Escherichia coli [12] and in the test on Escherichia coli [13] was > 200 µM in each case.
For `NCCCCNC(=O)c1ccccc1C(=O)N[C@H](CO)[C@H](O)c1ccc([N+](=O)[O-])cc1` [listing 1 of 2 here], in [10], the Ki was found to be 8.45 µM.
Turning to `NC[C@H]1O[C@H](O[C@H]2[C@H](O)[C@@H](O[C@H]3O[C@H](CO)[C@@H](O)[C@H](N)[C@H]3O)[C@H](N)C[C@@H]2N)[C@H](O)[C@@H](O)[C@@H]1O`, the “growth inhibition (GI)” value with Staphylococcus aureus [7], with Staphylococcus aureus [8] and with Staphylococcus aureus [9] was “inactive” in each case.
Turning to `NCCCCNCCCCNCCCNC(=O)[C@@H](NC(=O)C(Cl)Cl)[C@H](O)c1ccc([N+](=O)[O-])cc1`, the Ki in [10] stood at 5 µM.
On the same count and under the same terms, in the case of `NCCCN(CCCCN(Cc1ccccc1)Cc1ccccc1)C(=O)CCC(=O)N[C@H](CO)[C@H](O)c1ccc([N+](=O)[O-])cc1` it was 0.28 µM.
Consider `O=C(CCNC(=O)c1nc[nH]n1)N[C@H](CO)[C@H](O)c1ccc([N+](=O)[O-])cc1`, for which the IC50 in the test with Staphylococcus aureus [7] is > 100 µM; in the test on Staphylococcus aureus [8], > 100 µM; in the test with Staphylococcus aureus [9], > 100 µM; with Staphylococcus aureus [14], 66 µM; with Escherichia coli [11], > 200 µM; in the test with Escherichia coli [12], > 200 µM. Further, the IC50 in the test with Escherichia coli [13] was > 200 µM. Besides, the Ki in test [10] came out at 4 µM.
In the case of `CC[C@H]1OC(=O)[C@H](C)[C@@H](O[C@H]2C[C@@](C)(OC)[C@@H](O)[C@H](C)O2)[C@H](C)[C@@H](O[C@@H]2O[C@H](C)C[C@H](N(C)C)[C@H]2O)[C@](C)(O)C[C@@H](C)C(=O)[C@H](C)[C@@H](O)[C@]1(C)O`, the “growth inhibition (GI)” value in the test with Staphylococcus aureus [7], in the test with Staphylococcus aureus [8] and in the test with Staphylococcus aureus [9] was “inactive” throughout.
As for `CCC[C@@H]1C[C@@H](C(=O)N[C@@H]([C@H]2O[C@H](SC)[C@H](O)[C@@H](O)[C@H]2O)[C@H](C)Cl)N(C)C1`, the “growth inhibition (GI)” value in the test with Staphylococcus aureus [7] and in the test with Staphylococcus aureus [8] was “inactive” throughout. Further, in the test with Staphylococcus aureus [9], the “growth inhibition (GI)” value was “Active”.
For the compound GENTAMICIN, the “growth inhibition (GI)” value in the test with Staphylococcus aureus [7] and in the test on Staphylococcus aureus [9] was “inactive” in each case. Moreover, the “growth inhibition (GI)” value in the test with Staphylococcus aureus [8] was “Active”.
Consider `Cc1onc(-c2ccccc2)c1C(=O)N[C@@H]1C(=O)N2[C@@H]1SC(C)(C)[C@@H]2C(=O)O`, for which the “growth inhibition (GI)” value with Staphylococcus aureus [7], in the test on Staphylococcus aureus [8] and in the test with Staphylococcus aureus [9] was “inactive” throughout.
With `CO[C@@]1(NC(=O)Cc2cccs2)C(=O)N2C(C(=O)O)=C(COC(N)=O)CS[C@@H]21`, the “growth inhibition (GI)” value in the test on Staphylococcus aureus [7], in the test with Staphylococcus aureus [8] and with Staphylococcus aureus [9] was “inactive” in each case.
As to `NCCCCN(CCCN)C(=O)CCC(=O)N[C@H](CO)[C@H](O)c1ccc([N+](=O)[O-])cc1` [listing 3 of 3 here], the IC50 was > 100 µM in the test with Staphylococcus aureus [7]; > 100 µM with Staphylococcus aureus [8]; > 200 µM with Staphylococcus aureus [9]; 12.7 µM in the test with Staphylococcus aureus [14]; > 150 µM in the test on Escherichia coli [11]; > 100 µM with Escherichia coli [12]. In addition, in the test with Escherichia coli [13], the IC50 was > 100 µM.
For the compound `NCCCCNC(=O)CCC(=O)N[C@H](CO)[C@H](O)c1ccc([N+](=O)[O-])cc1` [listing 2 of 2 here], in [10], the Ki turned out to be 0.9 µM.
On the same count and under the same terms, in the case of `NCCCNCCCCNCCCNC(=O)CCC(=O)N[C@H](CO)[C@H](O)c1ccc([N+](=O)[O-])cc1` [listing 2 of 2 here] it was 0.75 µM.
Take `CO[C@H]1/C=C/O[C@@]2(C)Oc3c(C)c(O)c4c(O)c(c(/C=N/N5CCN(C)CC5)c(O)c4c3C2=O)NC(=O)/C(C)=C\C=C\[C@H](C)[C@H](O)[C@@H](C)[C@@H](O)[C@@H](C)[C@H](OC(C)=O)[C@@H]1C`: the “growth inhibition (GI)” value in the test on Staphylococcus aureus [7] and in the test with Staphylococcus aureus [9] was “Active” each time. In the test on Staphylococcus aureus [8], the “growth inhibition (GI)” value was “inactive”.
Turning to `CC(=O)N[C@@H]1[C@H](Oc2c3cc4cc2Oc2ccc(cc2Cl)[C@@H](O[C@@H]2O[C@@H](CO)[C@@H](O)[C@H](O)[C@@H]2NC(C)=O)[C@@H]2NC(=O)[C@H](NC(=O)[C@@H]4NC(=O)[C@H]4NC(=O)[C@@H](Cc5ccc(c(Cl)c5)O3)NC(=O)[C@H](N)c3ccc(O)c(c3)Oc3cc(O)cc4c3)c3ccc(O)c(c3)-c3c(O[C@H]4O[C@H](CO)[C@@H](O)[C@@H](O)[C@@H]4O)cc(O)cc3[C@@H](C(=O)O)NC2=O)O[C@@H](CO)[C@@H](O)[C@@H]1O`, the “growth inhibition (GI)” value with Staphylococcus aureus [7], with Staphylococcus aureus [8] and in the test on Staphylococcus aureus [9] was “Active” throughout.
For `COc1cccc(OC)c1C(=O)N[C@@H]1C(=O)N2[C@@H]1SC(C)(C)[C@@H]2C(=O)O`, the “growth inhibition (GI)” value in the test on Staphylococcus aureus [7], in the test on Staphylococcus aureus [8] and in the test on Staphylococcus aureus [9] was “inactive” throughout.
Regarding `CC(=O)O[C@H]1C[C@@]2(C)[C@@H](C[C@@H](O)[C@H]3[C@@]4(C)CC[C@@H](O)[C@@H](C)[C@@H]4CC[C@@]32C)/C1=C(\CCC=C(C)C)C(=O)O`, the “growth inhibition (GI)” value in the test with Staphylococcus aureus [7], in the test on Staphylococcus aureus [8] and in the test with Staphylococcus aureus [9] was “inactive” in each case.
As for `O=C(N[C@H](CO)[C@H](O)c1ccc([N+](=O)[O-])cc1)c1nc[nH]n1`, the IC50 with Staphylococcus aureus [7] was > 100 µM; in the test with Staphylococcus aureus [8], > 100 µM; in the test on Staphylococcus aureus [9] it was > 100 µM; in the test with Staphylococcus aureus [14] it was > 100 µM; in the test on Escherichia coli [11], > 300 µM; in the test with Escherichia coli [12], > 300 µM. In addition, the IC50 in the test with Escherichia coli [13] was > 300 µM. For the same compound, in test [10], the inhibition constant Ki stood at 1 µM.
As for `CN(C)[C@@H]1C(O)=C(C(N)=O)C(=O)[C@@]2(O)C(O)=C3C(=O)c4c(O)cccc4[C@@](C)(O)[C@H]3C[C@@H]12`, the “growth inhibition (GI)” value in the test with Staphylococcus aureus [7] and with Staphylococcus aureus [9] was “inactive” in each case. Besides, the “growth inhibition (GI)” value in the test with Staphylococcus aureus [8] was “Active”.
As for `CCCCCCCCCC(=O)N[C@@H](Cc1c[nH]c2ccccc12)C(=O)N[C@H](CC(N)=O)C(=O)N[C@@H](CC(=O)O)C(=O)N[C@@H]1C(=O)NCC(=O)N[C@@H](CCCN)C(=O)N[C@@H](CC(=O)O)C(=O)N[C@H](C)C(=O)N[C@@H](CC(=O)O)C(=O)NCC(=O)N[C@H](CO)C(=O)N[C@@H]([C@H](C)CC(=O)O)C(=O)N[C@@H](CC(=O)c2ccccc2N)C(=O)O[C@@H]1C`, the “growth inhibition (GI)” value in the test on Staphylococcus aureus [7], with Staphylococcus aureus [8] and in the test with Staphylococcus aureus [9] was “Active” each time.
For `NCCCCNC(=O)c1ccccc1C(=O)N[C@H](CO)[C@H](O)c1ccc([N+](=O)[O-])cc1` [listing 2 of 2 here], the IC50 in the test on Staphylococcus aureus [7], with Staphylococcus aureus [8], with Staphylococcus aureus [9], with Escherichia coli [11], with Escherichia coli [12] and in the test on Escherichia coli [13] was > 200 µM throughout.

The record behind these values is ChEMBL document CHEMBL3585321, “Synthesis and antimicrobial activity of chloramphenicol-polyamine conjugates” (Bioorg Med Chem, 2015).
